Reference: PubChem BioAssay AID652204 (Vanderbilt Specialized Chemistry Center, 2013)
Active and inactive are the calls of the source. No rule for the calls is given here.

Target: Metabotropic glutamate receptor 4 (Rattus norvegicus) (UniProt P31423)
Test: mGlu4 modulation of glutamate calcium response, selectivity assay for mGlu5 silent allosteric modulator project, cell-based, rat, CHO, Gqi5, Fluo4 calcium (AID 652204)
Settings: CHO rmGlu4/Gqi5, Fluo4 calcium mobilization, glutamate CRC
Summary of the method: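 Material: CHO cells expressing rat mGlu4 together with Gqi5; technique: Fluo4 calcium-dye fluorescence; medium: HEPES-buffered HBSS with probenecid, pH 7.4; incubation: 37 °C 60-min dye-loading, compound 20 s, glutamate 80 s; also added: glutamate, 9-point concentration series, 10 nM–1 mM final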

Sequence of Metabotropic glutamate receptor 4 (Rattus norvegicus) (P31423 whole entry, looked up): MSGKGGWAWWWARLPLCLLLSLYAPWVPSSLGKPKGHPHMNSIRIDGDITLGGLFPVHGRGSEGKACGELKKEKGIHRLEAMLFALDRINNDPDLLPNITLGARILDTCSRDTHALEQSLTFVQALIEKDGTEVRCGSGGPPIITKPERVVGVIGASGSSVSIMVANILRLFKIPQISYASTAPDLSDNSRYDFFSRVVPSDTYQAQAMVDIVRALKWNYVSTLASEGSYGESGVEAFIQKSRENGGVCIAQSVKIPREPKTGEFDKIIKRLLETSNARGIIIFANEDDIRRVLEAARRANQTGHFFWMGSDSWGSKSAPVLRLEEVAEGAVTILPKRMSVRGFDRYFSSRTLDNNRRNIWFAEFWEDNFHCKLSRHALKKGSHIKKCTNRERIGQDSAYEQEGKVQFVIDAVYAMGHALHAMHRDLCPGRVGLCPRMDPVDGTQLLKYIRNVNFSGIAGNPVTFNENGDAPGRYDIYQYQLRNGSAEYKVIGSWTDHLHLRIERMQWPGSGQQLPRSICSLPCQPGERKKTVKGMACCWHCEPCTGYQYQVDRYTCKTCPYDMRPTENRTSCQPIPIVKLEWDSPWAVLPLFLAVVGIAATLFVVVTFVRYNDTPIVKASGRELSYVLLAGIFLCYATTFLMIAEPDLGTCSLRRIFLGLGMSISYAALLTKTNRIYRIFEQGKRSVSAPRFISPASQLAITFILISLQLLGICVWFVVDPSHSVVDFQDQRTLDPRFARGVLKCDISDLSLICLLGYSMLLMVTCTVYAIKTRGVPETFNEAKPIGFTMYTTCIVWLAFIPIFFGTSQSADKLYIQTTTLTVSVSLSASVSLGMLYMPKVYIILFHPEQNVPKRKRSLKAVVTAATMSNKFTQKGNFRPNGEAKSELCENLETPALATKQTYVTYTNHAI

glutamate EC50 in presence of 10 uM compound: inactive
fold shift (measured here: glutamate EC50 fold shift, at 10 µM): 1.23
Compound: O=C(c1ccc(C#Cc2cccc(F)c2)cn1)N1CC2CC2C1 (configuration not stated)
